Reference: ChEMBL document CHEMBL1143029, “Heme oxygenase inhibition by 2-oxy-substituted 1-(1H-imidazol-1-yl)-4-phenylbutanes: effect of halogen substitution in the phenyl ring” (Bioorg Med Chem, 2007)

Key:
Heme oxygenase 1 = biological target: T1, Heme oxygenase 1 (Rattus norvegicus, UniProt P06762); experiment: Inhibition of Sprague-Dawley rat spleen microsome HO1; format: microsomes
T1 sequence (P06762 whole entry): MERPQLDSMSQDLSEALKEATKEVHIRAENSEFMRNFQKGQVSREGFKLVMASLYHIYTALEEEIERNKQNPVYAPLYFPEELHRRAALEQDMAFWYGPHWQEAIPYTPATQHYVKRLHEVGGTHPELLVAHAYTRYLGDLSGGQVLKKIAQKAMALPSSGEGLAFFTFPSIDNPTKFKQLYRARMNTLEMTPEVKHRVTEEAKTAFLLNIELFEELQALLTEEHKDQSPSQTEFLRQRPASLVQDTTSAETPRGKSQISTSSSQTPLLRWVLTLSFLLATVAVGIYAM

Heme oxygenase 2 = biological target: T2, Heme oxygenase 2 (Rattus norvegicus, UniProt P23711); experiment: Inhibition of Sprague-Dawley rat brain microsome HO2
T2 sequence (P23711 whole entry): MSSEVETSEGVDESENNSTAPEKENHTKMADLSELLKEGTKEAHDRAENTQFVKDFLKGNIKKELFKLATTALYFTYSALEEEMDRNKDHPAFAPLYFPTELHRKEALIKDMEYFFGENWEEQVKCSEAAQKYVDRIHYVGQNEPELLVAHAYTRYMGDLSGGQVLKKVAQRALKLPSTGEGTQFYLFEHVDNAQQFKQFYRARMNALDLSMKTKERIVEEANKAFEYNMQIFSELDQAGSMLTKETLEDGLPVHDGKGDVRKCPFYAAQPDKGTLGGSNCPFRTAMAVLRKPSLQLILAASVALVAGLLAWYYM

Rattus norvegicus = species on record: Rattus norvegicus; experiment: Selectivity index, ratio of IC50 for Sprague-Dawley rat brain HO2 to IC50 for Sprague-Dawley rat spleen HO1; format: tissue-based
Outline: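 Ratio of IC50(HO-2) to IC50(HO-1). HO-2 comes from Sprague-Dawley rat brain microsomes and HO-1 from spleen microsomes. Both were assayed identically: methemalbumin substrate, 10 min inhibitor pre-incubation at 37 °C, 15 min reaction with 1 mM NADPH, and CO measured by GC. Each IC50 was derived from sigmoidal dose–response fits of percent-control activity.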

[1] = biological target: T3, Heme oxygenase 1 (Rattus norvegicus) (UniProt P06762); experiment: Inhibition of Sprague-Dawley rat spleen microsome HO1 at 0.1 uM relative to control; format: microsomes
T3 sequence (whole entry): T1 sequence (P06762 whole entry)
Outline: (§1)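 Spleen (HO-1) or brain (HO-2) microsomes from Sprague-Dawley rats, at 1 mg/mL protein in 100 mM phosphate buffer pH 7.4 with methemalbumin (heme–albumin) as substrate. Inhibitor hydrochloride pre-incubated 10 min at 37 °C, then 1 mM NADPH added for 15 min at 37 °C. Stopped by freezing on dry ice. CO formed measured by gas chromatography; activity given as percent of no-inhibitor control.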

[2] = biological target: T4, Heme oxygenase 2 (Rattus norvegicus) (UniProt P23711); experiment: Inhibition of Sprague-Dawley rat brain microsome HO2 at 0.1 uM relative to control; outline: as §1
T4 sequence (whole entry): T2 sequence (P23711 whole entry)

[3] = biological target: T4, Heme oxygenase 2 (Rattus norvegicus); experiment: Inhibition of Sprague-Dawley rat brain microsome HO2 at 100 uM relative to control; outline: as §1
[4] = biological target: T3, Heme oxygenase 1 (Rattus norvegicus); settings: Sprague-Dawley, Spleen, Microsome, 100 uM
[5] = biological target: T3, Heme oxygenase 1 (Rattus norvegicus); experiment: Inhibition of Sprague-Dawley rat spleen microsome HO1 at 0.01 uM relative to control; format: microsomes

`Ic1ccc(CCC2(Cn3ccnc3)OCCO2)cc1` gave an IC50 (Heme oxygenase 1) of 3.7 µM, an IC50 (Heme oxygenase 2) of over 100 µM and a Ratio IC50 (Rattus norvegicus) of over 27.
With `OC(CCc1ccc(I)cc1)Cn1ccnc1` (stereo not given) the IC50 (Heme oxygenase 2) was 1.8 µM.
Molecule `O=C(CCc1ccc(I)cc1)Cn1ccnc1` has a Ratio IC50 (Rattus norvegicus) of 16.4, an inhibition [1] of 44% and an inhibition [2] of 10%. For the same molecule, the inhibition [3] was 60% and the inhibition [4] was 80%.
Work on `OC(CCc1ccc(Cl)cc1)Cn1ccnc1` (stereo not given) yielded a Ratio IC50 (Rattus norvegicus) of 8 and an inhibition [3] of 90%.
`c1ccc(CCC2(Cn3ccnc3)OCCO2)cc1` gave an IC50 (Heme oxygenase 2) of over 100 µM.
`O=C(CCc1ccccc1)Cn1ccnc1` was tested, and the inhibition [3] was 60% and the inhibition [4] was 80%.
With `OC(CCc1ccc(Br)cc1)Cn1ccnc1` (stereo not given) the inhibition [1] was 55% and the inhibition [5] was 8%.
For `Nc1ccc(SC[C@@H]2CO[C@](CCc3ccc(Cl)cc3)(Cn3ccnc3)O2)cc1` [AZALANSTAT], the IC50 (Heme oxygenase 1) was 5.3 µM, the IC50 (Heme oxygenase 2) was 24.5 µM and the Ratio IC50 (Rattus norvegicus) was 4.6.
`O=C(CCc1ccc(Br)cc1)Cn1ccnc1` was tested, and the IC50 (Heme oxygenase 2) was 9.5 µM and the inhibition [3] was 60%.
Work on `Clc1ccc(CCC2(Cn3ccnc3)OCCO2)cc1` yielded an IC50 (Heme oxygenase 1) of 4.3 µM and a Ratio IC50 (Rattus norvegicus) of over 23.2.
With `O=C(CCc1ccc(F)cc1)Cn1ccnc1` the IC50 (Heme oxygenase 2) was 1.9 µM, the Ratio IC50 (Rattus norvegicus) was 1.4 and the inhibition [2] was 10%. For the same molecule, the inhibition [3] was 60% and the inhibition [4] was 80%.
Work on `Fc1ccc(CCC2(Cn3ccnc3)OCCO2)cc1` yielded an IC50 (Heme oxygenase 1) of 3.8 µM, an IC50 (Heme oxygenase 2) of over 100 µM and a Ratio IC50 (Rattus norvegicus) of over 26.3.
In the case of `OC(CCc1ccccc1)Cn1ccnc1` (stereo not given), the IC50 (Heme oxygenase 1) is reported as 6.2 µM and the Ratio IC50 (Rattus norvegicus) is reported as 2.6.
`Brc1ccc(CCC2(Cn3ccnc3)OCCO2)cc1` was tested, and the IC50 (Heme oxygenase 2) was over 100 µM and the Ratio IC50 (Rattus norvegicus) was over 52.6.
